In ChEMBL document CHEMBL1833959, “Itraconazole side chain analogues: structure-activity relationship studies for inhibition of endothelial cell proliferation, vascular endothelial growth factor receptor 2 (VEGFR2) glycosylation, and hedgehog signaling” (2011):
Calls of active or inactive are those of the source. The calls are words filed in the database; no cut-off is given here.

Legend:
[1] = tested on: HUVEC; assay: Ratio of itraconazole IC50 to compound IC50 for antiangiogenic activity in human HUVEC cells assessed as inhibition of cell proliferation; type: functional
[2] = molecular target: Vascular endothelial growth factor receptor 2 (Homo sapiens) (UniProt P35968); assay: Inhibition of VEGFR2 glycosylation in human HUVEC cells at 2 uM after 24 hrs by Western blot analysis; type: cell-based
Outline: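 Pooled HUVEC (passage ≤8, EGM-2) seeded 5 × 10^4 per well, recovered overnight, then given fresh media with analogue added from 200X DMSO stocks; 24 h exposure. Cells lysed in 2X SDS sample buffer (ice 10 min, boiled 10 min), 6% SDS-PAGE, PVDF blot probed with anti-VEGFR2 and HRP anti-rabbit IgG, ECL detection.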

[3] = Ratio of itraconazole IC50 to compound IC50 for antiproliferative activity against mouse Ptch+/- p53-/- medulloblastoma cells isolated from allografts in nude Harlan mouse after 96 hrs; type: functional, Medulloblastoma cell
Outline: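 Ptch−/+;p53−/− MB cells from nude-mouse allografts (ficoll-purified, three neurosphere passages, CD15 confirmed by flow cytometry) disaggregated and seeded in NBMedia with multiple analogue concentrations for 96 h. Cell number read by MTS-type CellTiter 96 AQueous absorbance; IC50 fitted from dose–response curves of mean corrected absorbance normalized to control, expressed relative to itraconazole.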

[4] = Inhibition of hedgehog signaling pathway in mouse Ptch+/- p53-/- medulloblastoma cells assessed as inhibition of receptor-mediated Gli1 transcriptional activity at antiproliferative IC90 concentration after 24 hrs by RT-PCR analysis relative to control
[5] = tested on: HUVEC; assay: Ratio of itraconazole IC50 to compound […] for antiangiogenic activity in human HUVEC cells assessed as inhibition of cell proliferation; type: functional

Sequence of Vascular endothelial growth factor receptor 2 (Homo sapiens) (P35968 whole entry): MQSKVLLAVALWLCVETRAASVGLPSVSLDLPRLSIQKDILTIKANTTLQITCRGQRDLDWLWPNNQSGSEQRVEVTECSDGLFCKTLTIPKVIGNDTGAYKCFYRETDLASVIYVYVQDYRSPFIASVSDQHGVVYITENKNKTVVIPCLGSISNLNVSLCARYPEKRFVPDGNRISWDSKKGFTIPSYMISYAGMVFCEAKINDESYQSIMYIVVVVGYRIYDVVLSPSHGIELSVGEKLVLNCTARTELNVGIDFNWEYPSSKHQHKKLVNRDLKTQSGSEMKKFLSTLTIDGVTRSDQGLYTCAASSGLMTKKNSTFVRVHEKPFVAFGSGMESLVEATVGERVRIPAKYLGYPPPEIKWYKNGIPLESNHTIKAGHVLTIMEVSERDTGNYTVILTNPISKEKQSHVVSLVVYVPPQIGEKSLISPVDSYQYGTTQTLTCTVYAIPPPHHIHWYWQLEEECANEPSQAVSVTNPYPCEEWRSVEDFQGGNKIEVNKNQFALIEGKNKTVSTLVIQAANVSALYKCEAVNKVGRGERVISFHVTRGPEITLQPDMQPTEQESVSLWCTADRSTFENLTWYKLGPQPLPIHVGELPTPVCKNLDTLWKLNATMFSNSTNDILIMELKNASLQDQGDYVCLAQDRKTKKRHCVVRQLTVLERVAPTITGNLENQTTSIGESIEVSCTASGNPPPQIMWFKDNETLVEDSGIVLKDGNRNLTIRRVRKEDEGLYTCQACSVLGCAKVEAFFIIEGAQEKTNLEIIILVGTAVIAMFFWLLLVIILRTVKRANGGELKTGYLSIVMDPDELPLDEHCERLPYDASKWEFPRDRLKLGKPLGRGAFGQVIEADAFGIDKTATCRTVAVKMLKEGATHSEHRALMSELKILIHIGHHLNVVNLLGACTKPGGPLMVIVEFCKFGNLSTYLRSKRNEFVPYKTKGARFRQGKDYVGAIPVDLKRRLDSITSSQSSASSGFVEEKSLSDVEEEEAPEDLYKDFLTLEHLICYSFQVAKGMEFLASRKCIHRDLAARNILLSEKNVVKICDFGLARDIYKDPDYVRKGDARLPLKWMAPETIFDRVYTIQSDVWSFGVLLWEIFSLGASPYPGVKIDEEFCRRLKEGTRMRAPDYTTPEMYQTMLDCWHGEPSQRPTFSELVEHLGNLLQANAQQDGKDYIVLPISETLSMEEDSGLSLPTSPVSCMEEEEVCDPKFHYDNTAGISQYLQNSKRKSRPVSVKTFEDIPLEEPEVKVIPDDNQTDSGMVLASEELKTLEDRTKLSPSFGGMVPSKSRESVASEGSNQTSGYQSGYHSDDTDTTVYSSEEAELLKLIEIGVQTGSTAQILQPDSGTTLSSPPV

inhibition [2]	fold change (FC) [4]	Compound	Ratio IC50 [1]	Ratio IC50 [3]	Ratio [5]
Active	< 0.15	CC(C)CCn1ncn(-c2ccc(N3CCN(c4ccc(OC[C@@H]5CO[C@@](Cn6cncn6)(c6ccc(Cl)cc6Cl)O5)cc4)CC3)cc2)c1=O	1.42	0.41	
inactive	< 0.15	C#CCCCn1ncn(-c2ccc(N3CCN(c4ccc(OC[C@H]5CO[C@](Cn6cncn6)(c6ccc(Cl)cc6Cl)O5)cc4)CC3)cc2)c1=O	0.14	0.71	
Active	< 0.15	CCCn1ncn(-c2ccc(N3CCN(c4ccc(OC[C@@H]5CO[C@@](Cn6cncn6)(c6ccc(Cl)cc6Cl)O5)cc4)CC3)cc2)c1=O	1.06	1.01	
inactive	> 0.45	CC(C)n1ncn(-c2ccc(N3CCN(c4ccc(OC[C@@H]5CO[C@@](Cn6cncn6)(c6ccc(Cl)cc6Cl)O5)cc4)CC3)cc2)c1=O	2.18	1.06	
inactive	< 0.15	CCC#CCCn1ncn(-c2ccc(N3CCN(c4ccc(OC[C@@H]5CO[C@@](Cn6cncn6)(c6ccc(Cl)cc6Cl)O5)cc4)CC3)cc2)c1=O	1.09	1.07	
Active	0.16	CC1(CCn2ncn(-c3ccc(N4CCN(c5ccc(OC[C@@H]6CO[C@@](Cn7cncn7)(c7ccc(Cl)cc7Cl)O6)cc5)CC4)cc3)c2=O)N=N1	>13.8	1.32	
Active	0.16	N#CCCCCCn1ncn(-c2ccc(N3CCN(c4ccc(OC[C@@H]5CO[C@@](Cn6cncn6)(c6ccc(Cl)cc6Cl)O5)cc4)CC3)cc2)c1=O	0.18	0.84	
inactive	> 0.45	Cn1ncn(-c2ccc(N3CCN(c4ccc(OC[C@@H]5CO[C@@](Cn6cncn6)(c6ccc(Cl)cc6Cl)O5)cc4)CC3)cc2)c1=O	4	2.71	
Active	> 0.45	CC(C)Cn1ncn(-c2ccc(N3CCN(c4ccc(OC[C@@H]5CO[C@@](Cn6cncn6)(c6ccc(Cl)cc6Cl)O5)cc4)CC3)cc2)c1=O	1.32	0.86	
inactive	< 0.15	O=c1[nH]ncn1-c1ccc(N2CCN(c3ccc(OC[C@@H]4CO[C@@](Cn5cncn5)(c5ccc(Cl)cc5Cl)O4)cc3)CC2)cc1	2.78	0.89	
inactive	> 0.45	CC1(CCCCCCCn2ncn(-c3ccc(N4CCN(c5ccc(OC[C@@H]6CO[C@@](Cn7cncn7)(c7ccc(Cl)cc7Cl)O6)cc5)CC4)cc3)c2=O)N=N1		1.18	1.1
inactive	> 0.45	CCCCn1ncn(-c2ccc(N3CCN(c4ccc(OC[C@@H]5CO[C@@](Cn6cncn6)(c6ccc(Cl)cc6Cl)O5)cc4)CC3)cc2)c1=O	2.1	0.7	
inactive	< 0.15	O=c1n(-c2ccc(N3CCN(c4ccc(OC[C@@H]5CO[C@@](Cn6cncn6)(c6ccc(Cl)cc6Cl)O5)cc4)CC3)cc2)cnn1CCCCCCc1ccccc1		0.69	1.45
Active		CC[C@H](C)n1ncn(-c2ccc(N3CCN(c4ccc(OC[C@@H]5CO[C@@](Cn6cncn6)(c6ccc(Cl)cc6Cl)O5)cc4)CC3)cc2)c1=O	0.8	1.3	
inactive		CC[C@@H](C)n1ncn(-c2ccc(N3CCN(c4ccc(OC[C@H]5CO[C@@](Cn6cncn6)(c6ccc(Cl)cc6Cl)O5)cc4)CC3)cc2)c1=O	3.9	1.7	

Further lines, the compound ahead of its results:

Compound	inhibition [2]	fold change (FC) [4]	Ratio IC50 [1]	Ratio IC50 [3]	Ratio [5]
CC[C@@H](C)n1ncn(-c2ccc(N3CCN(c4ccc(OC[C@@H]5CO[C@@](Cn6cncn6)(c6ccc(Cl)cc6Cl)O5)cc4)CC3)cc2)c1=O	Active		1.1	1.4	
CC[C@@H](C)n1ncn(-c2ccc(N3CCN(c4ccc(OC[C@H]5CO[C@](Cn6cncn6)(c6ccc(Cl)cc6Cl)O5)cc4)CC3)cc2)c1=O	Active		2.5	1.7	
CC[C@H](C)n1ncn(-c2ccc(N3CCN(c4ccc(OC[C@H]5CO[C@@](Cn6cncn6)(c6ccc(Cl)cc6Cl)O5)cc4)CC3)cc2)c1=O	Active		3.1	2.1	
CC/C=C/CCn1ncn(-c2ccc(N3CCN(c4ccc(OC[C@@H]5CO[C@@](Cn6cncn6)(c6ccc(Cl)cc6Cl)O5)cc4)CC3)cc2)c1=O	inactive	< 0.15	1.57	0.63	
O=c1n(-c2ccc(N3CCN(c4ccc(OC[C@@H]5CO[C@@](Cn6cncn6)(c6ccc(Cl)cc6Cl)O5)cc4)CC3)cc2)cnn1CC1CCCC1	Active	0.16	0.5	0.5	
CCn1ncn(-c2ccc(N3CCN(c4ccc(OC[C@@H]5CO[C@@](Cn6cncn6)(c6ccc(Cl)cc6Cl)O5)cc4)CC3)cc2)c1=O	inactive	> 0.45	2.94	1.62	
CC/C=C\CCn1ncn(-c2ccc(N3CCN(c4ccc(OC[C@@H]5CO[C@@](Cn6cncn6)(c6ccc(Cl)cc6Cl)O5)cc4)CC3)cc2)c1=O	inactive	< 0.15	0.73	0.94	
CCC(C)n1ncn(-c2ccc(N3CCN(c4ccc(OCC5COC(Cn6cncn6)(c6ccc(Cl)cc6Cl)O5)cc4)CC3)cc2)c1=O (stereo not drawn) [ITRACONAZOLE]	Active	< 0.15	1	1	
O=c1n(-c2ccc(N3CCN(c4ccc(OC[C@@H]5CO[C@@](Cn6cncn6)(c6ccc(Cl)cc6Cl)O5)cc4)CC3)cc2)cnn1C1CCCCC1	Active	> 0.45	0.44	0.37	
[N-]=[N+]=NCCCCCCn1ncn(-c2ccc(N3CCN(c4ccc(OC[C@@H]5CO[C@@](Cn6cncn6)(c6ccc(Cl)cc6Cl)O5)cc4)CC3)cc2)c1=O	Active	0.16	0.3	0.7	
CCC1(Cn2ncn(-c3ccc(N4CCN(c5ccc(OC[C@@H]6CO[C@@](Cn7cncn7)(c7ccc(Cl)cc7Cl)O6)cc5)CC4)cc3)c2=O)COC1	Active	0.16	0.77	0.74	
CCC(CC)n1ncn(-c2ccc(N3CCN(c4ccc(OC[C@@H]5CO[C@@](Cn6cncn6)(c6ccc(Cl)cc6Cl)O5)cc4)CC3)cc2)c1=O	Active	< 0.15	1.1	0.54	
CCCC(C)n1ncn(-c2ccc(N3CCN(c4ccc(OC[C@@H]5CO[C@@](Cn6cncn6)(c6ccc(Cl)cc6Cl)O5)cc4)CC3)cc2)c1=O (mixture of isomers)	Active	< 0.15	0.75	0.38	
CCCCCn1ncn(-c2ccc(N3CCN(c4ccc(OC[C@@H]5CO[C@@](Cn6cncn6)(c6ccc(Cl)cc6Cl)O5)cc4)CC3)cc2)c1=O	inactive	< 0.15	1.09	0.66	
CC[C@@H](C)n1ncn(-c2ccc(N3CCN(c4ccc(OC[C@@H]5CO[C@](Cn6cncn6)(c6ccc(Cl)cc6Cl)O5)cc4)CC3)cc2)c1=O	inactive		3.7	2.3	
O=C(c1ccccc1)c1ccc(OCCCCCCn2ncn(-c3ccc(N4CCN(c5ccc(OC[C@@H]6CO[C@@](Cn7cncn7)(c7ccc(Cl)cc7Cl)O6)cc5)CC4)cc3)c2=O)cc1	inactive	> 0.45	>69.9	0.8	
CC[C@H](C)n1ncn(-c2ccc(N3CCN(c4ccc(OC[C@@H]5CO[C@](Cn6cncn6)(c6ccc(Cl)cc6Cl)O5)cc4)CC3)cc2)c1=O	Active		3.2	1.5	
CCCCCCCCn1ncn(-c2ccc(N3CCN(c4ccc(OC[C@@H]5CO[C@@](Cn6cncn6)(c6ccc(Cl)cc6Cl)O5)cc4)CC3)cc2)c1=O	inactive	< 0.15		0.67	2.24
CC[C@H](C)n1ncn(-c2ccc(N3CCN(c4ccc(OC[C@H]5CO[C@](Cn6cncn6)(c6ccc(Cl)cc6Cl)O5)cc4)CC3)cc2)c1=O	Active		1.6	1.3	
